C2C12 statin: suppressors of simvastatin-induced myotoxicity in C2C12 myotubes; ATP luminescence, 48 h; scaled: DMSO 0, geranylgeraniol control 100; rescue of ATP level, % at 7.49 µM; 330,000 tested, 0.78% active; AID 602340;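 active means mean ATP rescue above about 67%, or every replicate alone reaching that limit, limit read from the data, passing the limit was not always enough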;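 further: myotubes were challenged with 10 µM simvastatin during compound exposure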
CDK5 p35 inh: blocks human CDK5/p35 kinase activity; Q00535+Q15078; Recombinant CDK5/p35, ADP-Glo luminescence, 60 min; inhibition, % at 10 µM; 330,000 tested, 0.01% active;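 active means highest replicate inhibition of at least 50% and at least 75% of replicates reaching 50%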;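 further: plate controls were DMSO neutral control for no effect and GW8510 at 10 µM for full effect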
Target sequence (Q00535 whole entry, looked up): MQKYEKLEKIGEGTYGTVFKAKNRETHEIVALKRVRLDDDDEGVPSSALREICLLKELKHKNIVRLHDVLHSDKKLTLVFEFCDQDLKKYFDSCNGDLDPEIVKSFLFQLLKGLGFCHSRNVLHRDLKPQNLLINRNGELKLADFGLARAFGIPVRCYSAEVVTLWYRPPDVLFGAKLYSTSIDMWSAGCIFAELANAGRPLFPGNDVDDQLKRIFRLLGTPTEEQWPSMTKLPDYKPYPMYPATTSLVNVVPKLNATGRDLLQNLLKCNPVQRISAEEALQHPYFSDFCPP
Target sequence (Q15078 whole entry, looked up): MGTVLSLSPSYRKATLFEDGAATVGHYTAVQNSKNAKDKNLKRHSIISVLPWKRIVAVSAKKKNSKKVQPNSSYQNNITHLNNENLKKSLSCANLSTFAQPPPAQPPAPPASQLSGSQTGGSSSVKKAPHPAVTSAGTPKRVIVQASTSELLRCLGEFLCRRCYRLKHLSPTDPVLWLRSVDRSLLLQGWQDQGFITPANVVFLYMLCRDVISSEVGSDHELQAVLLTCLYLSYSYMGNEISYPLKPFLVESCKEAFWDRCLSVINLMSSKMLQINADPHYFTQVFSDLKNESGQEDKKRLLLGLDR
CAL PDZ FP-1: human CAL PDZ-peptide interaction inhibition. purified CAL PDZ, TMR-peptide fluorescence polarization, 1 h. AID 504414. 330,000 tested, 0.02% active. Q9HD26. inhibition, % at 20 µM;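 active means highest replicate inhibition of at least 40%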;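 further: plate controls were DMSO neutral control wells for no effect and unlabeled competitor peptide control wells for full effect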
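System: purified tagged CAL PDZ domain construct (CerCALP). Schedule: 1 h incubation at room temperature before polarization reading. Medium: 25 mM sodium phosphate pH 7.4, 150 mM NaCl, TCEP, IgG, Thesit. Read-out: percent inhibition from loss of millipolarization. Measured by: FP readout, S and P plane fluorescence. Probe or stimulus: fluorescent TMR peptide probe.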
CAL PDZ FP-2: CAL PDZ (human) peptide binding inhibition; Q9HD26; purified CAL PDZ, TMR-peptide fluorescence polarization, 1 h; inhibition, % at 24.9 µM; 300,000 tested, 0.92% active;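 active means mean inhibition of at least 30% with at least half of replicates also reaching 30%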;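 further: 0% = DMSO neutral control and 100% = excess unlabeled competitor peptide PRC23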
dFosB act: enhances mouse delta FosB homodimer DNA binding. purified delta FosB, TAMRA-CDK5 oligo fluorescence polarization; percent of positive-control signal above neutral wells. AID 493131. 340,000 tested, 0.99% active. P13346. activation, % at 25 µM;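 active means mean activation above about 17%, with every replicate also reaching it, limit read from the data, passing the limit was not always enough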
S100A4 MyoIIA: inhibitors of human S100A4 binding to myosin IIA peptide; P26447; S100A4/TAMRA-MyoIIA peptide fluorescence polarization; inhibition, % at 10.7 µM; AID 652163; 360,000 tested, 0.14% active;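 active means mean inhibition of at least 70% across replicates, with every replicate also reaching that level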
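Test system: S100A4 monomer protein. Medium: HEPES buffer with Ca2+, pH 7.2. Reagent: fluorescent myosin IIA peptide, 5 nM. Compound dosing: single-point compound testing. Timing: 5 min between mix addition and reading. Benchmarks: DMSO neutral and TFP positive wells.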
Active calls of the source: *; . = not tested or not shown. Sampled rows, rich in hits. Any-hit rate of the full collection: about 2%.

SMILES	C2C12 statin	CDK5 p35 inh	CAL PDZ FP-1	CAL PDZ FP-2	dFosB act	S100A4 MyoIIA
COc1ccc(/C=C2/SC(=S)N(CCCC(=O)Nc3ccccc3C(=O)O)C2=O)cc1	6	-4	-3	-7	-7	2
COc1ccc(C)c2sc(N(CCN(C)C)C(=O)/C=C/c3cccs3)nc12	9	0	-6	-6	78*	7
c1ccc(C(c2ccccc2)N2CCN(Cc3nnnn3C3CCCC3)CC2)cc1	77*	-10	-5	1	-12	.
c1ccc(CN2C3=NCCCN3c3ccccc32)cc1	79*	0	0	2	5	.
Cc1cc(C)nc(-n2nc(C)c(Oc3ccccc3O)c2C)n1	-6	0	-1	-6	4	.
COc1ccc(C(=O)NC(=S)Nc2ccccc2N2CCCCC2)cc1[N+](=O)[O-]	.	0	-1	-3	-16	.
O=C(Nc1c(-c2ccccc2)[nH][nH]c1=O)c1ccccc1	.	.	.	.	.	-3
O=C(C[C@H]1C=C[C@H](NC(=O)CCN2CCCCC2)[C@H](CO)O1)Nc1nccs1	13	.	.	.	.	131*
COc1ccc(O)c(C(=O)c2cnn(S(=O)(=O)c3ccc(C)cc3)c2)c1	-3	0	-1	-2	-5	-2
CN(C)CCCN(C(=O)COc1ccc(Cl)cc1)c1nc2cc3c(cc2s1)OCO3	-8	-1	-1	-2	39*	-7
C[C@@H]1CN([C@H](C)CO)C(=O)c2cccc(NC(=O)c3ccc(-c4nccs4)cc3)c2O[C@H]1CN(C)C(=O)Nc1ccc(F)cc1	-21	.	.	.	.	-3
Cc1ccc(NC(=O)COC(=O)c2nn(-c3ccc(Cl)cc3)cc2O)cc1	-6	-1	-1	-1	-4	-12
COc1ccc(N2C(=O)C3CC=C(Cl)CC3C2=O)cc1 (stereo unspecified)	9	0	-2	-1	2	-3
CC(=O)N1c2ccc(S(=O)(=O)NCC3CCC(C(=O)N4CCC(C)CC4)CC3)cc2CC1C (stereo unspecified)	7	0	-1	3	-5	-1
Cc1ccc(SCc2c(C(=O)N/N=C/c3ccco3)nnn2-c2nonc2N)cc1	-5	.	.	.	.	-2
O=C(Cc1ccccc1)NNC1CC(=O)N(c2ccc(Cl)cc2)C1=O (stereo unspecified)	10	1	0	-4	-1	-2
CCCCNCc1cc(OCC)c(OCC(N)=O)cc1Br	14	1	-3	38*	-10	.
FC(F)(F)c1cccc(-c2nnc(-c3ccccc3)c(N3CCOCC3)n2)c1	134*	-1	-1	2	-3	.
Cc1ccc(S(=O)(=O)Nc2ccc3c(c2)CC(=O)N([C@@H](C)CO)C[C@H](C)[C@@H](CN(C)Cc2ccc(-c4ccccc4)cc2)O3)cc1	129*	.	.	.	.	11
O=C(O)c1cccc2c1-c1ccc(Cl)cc1C2	12	1	0	.	4	-1
Cn1c(NCc2cccc(Br)c2)nc2ccccc21	3	1	-1	4	4	.
CCCCCNc1nc(-c2ccccc2)nc(-n2ccnc2)n1	8	0	0	10	-5	0
COc1ccc(Nc2c3c(nc4ccccc24)CCC3)c(OC)c1	-30	1	-2	-5	-3	4
CCSc1nnc(NC(=O)Cc2ccc(OC)c(S(=O)(=O)N3CCOCC3)c2)s1	32	2	-1	39*	-2	.
CC1(Cc2ccccc2OC(F)(F)F)C(=O)Nc2ccc(S(=O)(=O)NC3CCCCC3)cc21 (stereo unspecified)	132*	.	.	.	.	5
CCCC(=O)Nc1ccc2c(c1)nc(CN1CCN(C(C)=O)CC1)n2C	119*	-1	0	-7	5	.
[O-][n+]1onc2c1CCc1nnccc1-2	84*	1	-1	-4	2	.
CC(=O)Nc1ccc2nc(-c3cccn3C)[nH]c2c1	-2	-3	1	35*	1	4

High-throughput results: PubChem, Broad Institute
